What all share (type): functional, cell-based
Common to all, as to conditions: hek293

The target in assay [1] is Melanocyte-stimulating hormone receptor (Mus musculus, UniProt Q01727). Kind of assay: Agonist activity at mouse MC1 receptor expressed in HEK293 cells after 6 hrs by cAMP-based beta-galactosidase reporter gene assay. A digest of the protocol: (§1)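 HEK-293 cells stably expressing the mouse receptor, kept in DMEM with 10% fetal calf serum, transfected with CRE/β-galactosidase reporter. Efficacy is relative to NDP-MSH on the same plate. EC50 is the mean of duplicate wells from three or more independent experiments, fitted by nonlinear least squares.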
On the technique in general: Reporter assays use an easily measured gene product as a stand-in for the process of interest.

The next assay deals with Melanocortin receptor 4 (Mus musculus, UniProt P56450). Description: Agonist activity at mouse MC4 receptor expressed in HEK293 cells after 6 hrs by cAMP-based beta-galactosidase reporter gene assay. A digest of the protocol:
as §1

Another assay addresses Melanocortin receptor 5 (Mus musculus, UniProt P41149). Description: Agonist activity at mouse MC5 receptor expressed in HEK293 cells after 6 hrs by cAMP-based beta-galactosidase reporter gene assay. Summed up:
as §1

Sequence of Melanocortin receptor 5 (P41149 whole entry): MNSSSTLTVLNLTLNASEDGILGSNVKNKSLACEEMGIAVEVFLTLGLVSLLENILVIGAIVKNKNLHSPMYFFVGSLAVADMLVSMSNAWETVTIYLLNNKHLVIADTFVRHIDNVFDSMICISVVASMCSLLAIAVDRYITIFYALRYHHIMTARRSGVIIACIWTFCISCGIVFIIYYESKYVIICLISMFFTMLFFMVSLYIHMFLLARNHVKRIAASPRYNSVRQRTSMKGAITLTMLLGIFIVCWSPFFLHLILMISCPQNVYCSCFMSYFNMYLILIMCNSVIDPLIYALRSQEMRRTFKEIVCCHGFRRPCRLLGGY
Sequence of Melanocyte-stimulating hormone receptor (Q01727 whole entry): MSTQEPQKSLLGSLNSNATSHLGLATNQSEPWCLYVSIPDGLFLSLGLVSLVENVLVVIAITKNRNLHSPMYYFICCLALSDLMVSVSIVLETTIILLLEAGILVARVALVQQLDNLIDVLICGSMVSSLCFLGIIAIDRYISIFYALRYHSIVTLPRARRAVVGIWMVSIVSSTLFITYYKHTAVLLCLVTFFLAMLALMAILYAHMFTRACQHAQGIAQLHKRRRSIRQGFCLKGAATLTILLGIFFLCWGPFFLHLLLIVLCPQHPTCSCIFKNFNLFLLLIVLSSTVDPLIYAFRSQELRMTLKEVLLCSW
Sequence of Melanocortin receptor 4 (P56450 whole entry): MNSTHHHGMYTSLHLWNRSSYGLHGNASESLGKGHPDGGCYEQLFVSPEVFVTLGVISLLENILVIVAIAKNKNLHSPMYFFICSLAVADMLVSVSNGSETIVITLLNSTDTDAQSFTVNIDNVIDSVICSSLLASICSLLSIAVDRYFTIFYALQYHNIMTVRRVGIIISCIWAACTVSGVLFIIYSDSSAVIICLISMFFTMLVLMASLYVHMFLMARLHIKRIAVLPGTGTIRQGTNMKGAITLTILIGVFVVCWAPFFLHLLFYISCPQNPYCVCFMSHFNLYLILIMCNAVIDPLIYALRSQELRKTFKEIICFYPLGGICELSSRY

For the compound `C[C@@H]1NC(=O)[C@H](CC(N)=O)NC(=O)[C@H](Cc2ccc3ccccc3c2)N2C[C@H](CCCNC(=N)N)NC(=O)[C@H](CSCC2=O)NC(=O)[C@@H](Cc2ccccc2)NC(=O)[C@H](Cc2c[nH]cn2)NC(=O)[C@@H](NC(=O)[C@@H](N)Cc2ccc(O)cc2)CSSC[C@@H](C(=O)N[C@@H](Cc2ccc(O)cc2)C(N)=O)NC(=O)[C@H](Cc2ccccc2)NC1=O`, the values for the EC50 (in assay [1]; on Melanocortin receptor 4; on Melanocortin receptor 5) were 6.2 nM, 220 nM and 52 nM, respectively.
In the same order, the values of `C[C@@H]1NC(=O)[C@H](CC(N)=O)NC(=O)[C@H](C)N2C[C@H](CCCNC(=N)N)NC(=O)[C@H](CSCC2=O)NC(=O)[C@@H](Cc2ccccc2)NC(=O)[C@H](Cc2c[nH]cn2)NC(=O)[C@@H](NC(=O)[C@@H](N)Cc2ccc(O)cc2)CSSC[C@@H](C(=O)N[C@@H](Cc2ccc(O)cc2)C(N)=O)NC(=O)[C@H](Cc2ccccc2)NC1=O` are 80 nM, 210 nM and 125 nM.
With `C[C@@H]1NC(=O)[C@H](CC(N)=O)NC(=O)[C@H](Cc2c[nH]c3ccccc23)N2C[C@H](CCCNC(=N)N)NC(=O)[C@H](CSCC2=O)NC(=O)[C@@H](Cc2cccc3ccccc23)NC(=O)[C@H](Cc2c[nH]cn2)NC(=O)[C@@H](NC(=O)[C@@H](N)Cc2ccc(O)cc2)CSSC[C@@H](C(=O)N[C@@H](Cc2ccc(O)cc2)C(N)=O)NC(=O)[C@H](Cc2ccccc2)NC1=O`, the results for the EC50 (in assay [1]; on Melanocortin receptor 4; at Melanocortin receptor 5) were 7.4 nM, 130 nM and 205 nM, respectively.
In the same order, the values of `C[C@@H]1NC(=O)[C@H](CC(N)=O)NC(=O)[C@H](Cc2c[nH]c3ccccc23)N2C[C@H](CCCNC(=N)N)NC(=O)[C@H](CSCC2=O)NC(=O)[C@@H](Cc2ccc3ccccc3c2)NC(=O)[C@H](Cc2c[nH]cn2)NC(=O)[C@@H](NC(=O)[C@@H](N)Cc2ccc(O)cc2)CSSC[C@@H](C(=O)N[C@@H](Cc2ccc(O)cc2)C(N)=O)NC(=O)[C@H](Cc2ccccc2)NC1=O` are 8.7 nM, 190 nM and 46 nM.
For `C[C@@H]1NC(=O)[C@H](CC(N)=O)NC(=O)[C@@H](Cc2ccc3ccccc3c2)N2C[C@H](CCCNC(=N)N)NC(=O)[C@H](CSCC2=O)NC(=O)[C@@H](Cc2ccccc2)NC(=O)[C@H](Cc2c[nH]cn2)NC(=O)[C@@H](NC(=O)[C@@H](N)Cc2ccc(O)cc2)CSSC[C@@H](C(=O)N[C@@H](Cc2ccc(O)cc2)C(N)=O)NC(=O)[C@H](Cc2ccccc2)NC1=O`, in that order: 14 nM, 50 nM and 29 nM.
For `C[C@@H]1NC(=O)[C@H](CC(N)=O)NC(=O)[C@H](Cc2c[nH]c3ccccc23)N2C[C@H](CCCCNC(=N)N)NC(=O)[C@H](CSCC2=O)NC(=O)[C@@H](Cc2ccccc2)NC(=O)[C@H](Cc2c[nH]cn2)NC(=O)[C@@H](NC(=O)[C@@H](N)Cc2ccc(O)cc2)CSSC[C@@H](C(=O)N[C@@H](Cc2ccc(O)cc2)C(N)=O)NC(=O)[C@H](Cc2ccccc2)NC1=O`, in that order: 15 nM, 965 nM and 350 nM.
As for `C[C@@H]1NC(=O)[C@H](CC(N)=O)NC(=O)[C@H](Cc2c[nH]c3ccccc23)N2C[C@H](CCCNC(=N)N)NC(=O)[C@H](CSCC2=O)NC(=O)[C@@H]2CCCN2C(=O)[C@H](Cc2c[nH]cn2)NC(=O)[C@@H](NC(=O)[C@@H](N)Cc2ccc(O)cc2)CSSC[C@@H](C(=O)N[C@@H](Cc2ccc(O)cc2)C(N)=O)NC(=O)[C@H](Cc2ccccc2)NC1=O`, the concentration for a half-maximal effect (EC50) (as a rule, the concentration that produces a half-maximal response) was determined as 5000 nM in assay [1], 5400 nM on Melanocortin receptor 4 and 1100 nM at Melanocortin receptor 5.
Turning to `C[C@@H]1NC(=O)[C@H](CC(N)=O)NC(=O)[C@H](Cc2ccc(-c3ccccc3)cc2)N2C[C@H](CCCNC(=N)N)NC(=O)[C@H](CSCC2=O)NC(=O)[C@@H](Cc2ccccc2)NC(=O)[C@H](Cc2c[nH]cn2)NC(=O)[C@@H](NC(=O)[C@@H](N)Cc2ccc(O)cc2)CSSC[C@@H](C(=O)N[C@@H](Cc2ccc(O)cc2)C(N)=O)NC(=O)[C@H](Cc2ccccc2)NC1=O`, the EC50 in assay [1] stood at 20 nM; on Melanocortin receptor 4 it was 980 nM; on Melanocortin receptor 5, 830 nM.
For `C[C@@H]1NC(=O)[C@H](CC(N)=O)NC(=O)[C@H](Cc2c[nH]c3ccccc23)N2C[C@H](C)NC(=O)[C@H](CSCC2=O)NC(=O)[C@@H](Cc2ccccc2)NC(=O)[C@H](Cc2c[nH]cn2)NC(=O)[C@@H](NC(=O)[C@@H](N)Cc2ccc(O)cc2)CSSC[C@@H](C(=O)N[C@@H](Cc2ccc(O)cc2)C(N)=O)NC(=O)[C@H](Cc2ccccc2)NC1=O`, in that order: 19 nM, 1300 nM and 850 nM.
As for `C[C@@H]1NC(=O)[C@H](CC(N)=O)NC(=O)[C@H](Cc2c[nH]c3ccccc23)N2C[C@H](CCCNC(=N)N)NC(=O)[C@H](CSCC2=O)NC(=O)[C@@H](Cc2ccc(-c3ccccc3)cc2)NC(=O)[C@H](Cc2c[nH]cn2)NC(=O)[C@@H](NC(=O)[C@@H](N)Cc2ccc(O)cc2)CSSC[C@@H](C(=O)N[C@@H](Cc2ccc(O)cc2)C(N)=O)NC(=O)[C@H](Cc2ccccc2)NC1=O`, the EC50 came to 1.1 nM in assay [1], 760 nM on Melanocortin receptor 4 and 87 nM at Melanocortin receptor 5.
For `C[C@@H]1NC(=O)[C@H](CC(N)=O)NC(=O)[C@H](Cc2c[nH]c3ccccc23)N2C[C@H](CCCNC(=N)N)NC(=O)[C@H](CSCC2=O)NC(=O)[C@@H](Cc2ccccc2)NC(=O)[C@H](Cc2ccccc2)NC(=O)[C@@H](NC(=O)[C@@H](N)Cc2ccc(O)cc2)CSSC[C@@H](C(=O)N[C@@H](Cc2ccc(O)cc2)C(N)=O)NC(=O)[C@H](Cc2ccccc2)NC1=O`, in that order: 1.94 nM, 290 nM and 415 nM.
In the same order, the values of `C[C@@H]1NC(=O)[C@H](CC(N)=O)NC(=O)[C@H](Cc2c[nH]c3ccccc23)N2C[C@H](CCCCN)NC(=O)[C@H](CSCC2=O)NC(=O)[C@@H](Cc2ccccc2)NC(=O)[C@H](Cc2c[nH]cn2)NC(=O)[C@@H](NC(=O)[C@@H](N)Cc2ccc(O)cc2)CSSC[C@@H](C(=O)N[C@@H](Cc2ccc(O)cc2)C(N)=O)NC(=O)[C@H](Cc2ccccc2)NC1=O` are 30 nM, 420 nM and 460 nM.
In the same order, the values of `C[C@@H]1NC(=O)[C@H](CC(N)=O)NC(=O)[C@H](Cc2c[nH]c3ccccc23)N2C[C@H](CCCNC(=N)N)NC(=O)[C@H](CSCC2=O)NC(=O)[C@@H](Cc2ccccc2)NC(=O)[C@@H]2CCCN2C(=O)[C@@H](NC(=O)[C@@H](N)Cc2ccc(O)cc2)CSSC[C@@H](C(=O)N[C@@H](Cc2ccc(O)cc2)C(N)=O)NC(=O)[C@H](Cc2ccccc2)NC1=O` are 32 nM, 240 nM and 270 nM.
With `C[C@@H]1NC(=O)[C@H](CC(N)=O)NC(=O)[C@H](Cc2c[nH]c3ccccc23)N2C[C@H](CCCNC(=N)N)NC(=O)[C@H](CSCC2=O)NC(=O)[C@@H](Cc2ccc(I)cc2)NC(=O)[C@H](Cc2c[nH]cn2)NC(=O)[C@@H](NC(=O)[C@@H](N)Cc2ccc(O)cc2)CSSC[C@@H](C(=O)N[C@@H](Cc2ccc(O)cc2)C(N)=O)NC(=O)[C@H](Cc2ccccc2)NC1=O`, the EC50 in assay [1] stood at 0.5 nM; at Melanocortin receptor 4, 20 nM; on Melanocortin receptor 5, 9.8 nM.

Source of the values: ChEMBL document CHEMBL2321783, “Structure-activity relationships of peptides incorporating a bioactive reverse-turn heterocycle at the melanocortin receptors: identification of a 5800-fold mouse melanocortin-3 receptor (mMC3R) selective antagonist/partial agonist versus the mouse melanocortin-4 receptor (mMC4R)” (J Med Chem, 2013).
